Screening data as filed in PubChem BioAssay.
XiGFP reactiv: activators of X-chromosome reactivation in mouse fibroblasts; activation, % at 7.58 µM; hit rate 0.055% among 360,000; AID 743238; XiGFP mouse fibroblasts, % GFP-positive cells imaging, 3 d; cells co-treated with 5-aza-dC sensitizer; scaled so ellipticine positive control = 100%;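 active means mean normalized replicate activation at least 10% and every replicate at or above 10%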;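 further: 0% = median of on-plate neutral control wells and 100% = ellipticine 6 µM median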
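assay system = SV40-immortalized XiGFP fibroblast cells, line 68-5-11 | buffer or medium = DMEM plus 5-aza-dC sensitizer | doses = single-point pinned compound dosing | times = 3-day compound exposure, then 15 min fixation at room temperature | benchmarks = positive control ellipticine, 6 µM final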
Casp6 inh: inhibitors of human caspase-6; purified caspase-6, Z-VEID-R110 cleavage fluorescence; inhibition, % at 12.5 µM; AID 686996; P55212; hit rate 0.53% among 350,000;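 active means mean inhibition across replicates at least about 35%, with every replicate also reaching that limit, limit read from the data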;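 further: 0% = median of neutral control wells and 100% = no fluorescence left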
Target sequence (P55212 24-179 limits assumed): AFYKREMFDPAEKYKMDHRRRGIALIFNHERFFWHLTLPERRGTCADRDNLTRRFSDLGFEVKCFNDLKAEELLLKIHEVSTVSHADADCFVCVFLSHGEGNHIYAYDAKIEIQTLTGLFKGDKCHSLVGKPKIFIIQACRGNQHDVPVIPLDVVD
Target sequence (P55212 194-293 limits assumed): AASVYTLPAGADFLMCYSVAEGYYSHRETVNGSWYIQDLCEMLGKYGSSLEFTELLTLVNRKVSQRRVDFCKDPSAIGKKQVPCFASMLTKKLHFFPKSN
Wnt bcat act: activates Wnt/beta-catenin signaling in a reporter cell assay. activation, % at 9.35 µM. hit rate 1.2% among 300,000. activator, plate reader; in the data active means activation above about 30%, passing the limit was not always enough;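 further: 0% = neutral control wells and 100% = positive control wells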
NSD2 inh: inhibitors of human histone methyltransferase NSD2. O96028. NSD2 peptide methylation, AlphaScreen, 120 min. inhibition, % at 12.5 µM. hit rate 0.54% among 310,000. AID 743445; in the data active means inhibition above about 50%
MITF TRPM1 HTS: MITF TRPM1 promoter activation in melanoma cells; SK-MEL-5 TRPM1-promoter luciferase, 24 h; % of positive control, neutral wells = 0; activation, % at 12.5 µM; hit rate 0.75% among 300,000; AID 588334;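 active means mean activation of at least 80% with every replicate also reaching 80%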;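 further: 0% = neutral control wells and 100% = parthenolide positive control wells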
esBAF inh: blocks esBAF chromatin remodeling in mouse ES cells. Bmi1-luciferase knock-in reporter, 24 h; 100% = twice the neutral-well signal. reporter increase, % at 12.5 µM. hit rate 2% among 350,000. AID 602393; in the data active means activation above about 40%;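 further: 0% = median of the plate's neutral control wells and 100% = double that signal; a rise in the Bmi1 reporter signal indicates esBAF inhibition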
An asterisk follows results filed as active; ? = inconclusive; · = no result shown. Sampled rows, rich in hits. Any-hit rate of the full collection: about 3%.

SMILES	XiGFP reactiv	Casp6 inh	Wnt bcat act	NSD2 inh	MITF TRPM1 HTS	esBAF inh
Cc1csc(=N)n1-c1ccc(Cl)cc1	·	-2	-1	2	97*	63*
CCCC(=O)Nc1sc(C(=O)Nc2cccc(N)c2)c(C)c1C(=O)OC	0	2	37*	4	45	7
COc1cc(/C=C2/CCC/C(=C\c3cc(O)c(OC)c(Cl)c3)C2=O)cc(Cl)c1O	·	·	41*	9	-10	-53
Cc1ccc(C(=O)Nc2nc3ccccc3[nH]2)cc1	0	17	-5	0	-72	-77
O=C(C[C@H]1CC[C@@H]2[C@H](COC[C@@H](O)CN2Cc2cccc(C(F)(F)F)c2)O1)NCCc1ccccc1	0	2	·	·	·	1
COc1ccc(C(=O)NCCn2ccc3ccccc32)cc1	·	·	·	·	98*	44*
O=C(CCCc1ccccc1)Nc1ccccc1C(F)(F)F	0	1	-1	0	·	72*
O=C(O)C[C@H]1C[C@@H]2c3cc(NC(=O)CC4CC4)ccc3O[C@@H]2[C@@H](CO)O1	0	0	·	·	·	-2
CCN1Cc2cc(C(=O)NCCN3CCCC3)nc(-c3cccc(C4=CCCC4)c3)c2[C@H]1CCO	0	·	·	·	·	·
c1ccc(Cc2nc3ccccc3s2)cc1	0	1	21	0	-6	29
N#C/C(=C/c1ccc(N2CCCCC2)o1)C(=O)Nc1ccc(Cl)cc1	·	·	·	-3	78	60*
C[C@@H]1CN([C@H](C)CO)C(=O)c2cc(NC(=O)Cc3ccccc3)ccc2O[C@@H]1CN(C)Cc1ccc(Oc2ccccc2)cc1	0	-2	·	·	·	-8
Cc1ccc(N2CN=C(c3ccccc3)NC2=S)cc1	·	·	·	3	60	57*
Cc1noc(C)c1NC(=O)N(C)C[C@@H]1Oc2ccc(NC(=O)c3ccncc3)cc2C(=O)N([C@H](C)CO)C[C@@H]1C	0	3	·	·	·	-4
C[C@H](CO)N1C[C@H](C)[C@@H](CN(C)Cc2ccc(C(=O)Nc3ccccc3N)cc2)OCCCC[C@H](C)Oc2ccc(N(C)C)cc2C1=O	0	·	·	·	·	·
CC(C)OCCCN1CN(S(=O)(=O)c2ccccc2)c2nc3ccccc3nc21	·	·	7	4	38	43*
O=C(/C=C/Nc1ccccc1O)c1ccco1	2	15	52*	30	44	·
CCc1ccc(NS(=O)(=O)c2cc(OC)ccc2OC)cc1	·	58*	-3	·	-9	-9
COc1ccc(-c2cc(C(=O)NCc3ccccc3)no2)cc1OC	·	·	·	-1	8	-8
Cc1nc2ccc(NC(=O)c3ccccc3)cc2s1	0	-1	?	0	59	·
COc1cc(C=C(c2nc3ccccc3s2)c2nc3ccccc3s2)ccc1O	0	-2	·	7	-8	1
O=C(O)/C=C/C(=O)Nc1ccc2c(c1)C(=O)c1ccccc1C2=O	0	25	50*	·	18	·
O=C(c1ccc(F)c(F)c1)N1CCCc2ccccc21	0	1	0	-5	3	0
Cc1cccc(OCCNc2ccc(C(F)(F)F)cc2[N+](=O)[O-])c1	0	·	·	-1	90*	·
O=C(NC1CC2CCC(C1)N2Cc1ccccc1)c1ccccc1Br (stereo not drawn)	0	39*	0	0	0	-6
SMILES	XiGFP reactiv	Casp6 inh	Wnt bcat act	NSD2 inh	MITF TRPM1 HTS	esBAF inh
C/C=C/c1cnc2c(c1)C(=O)N([C@@H](C)CO)C[C@@H](C)[C@H](CN(C)S(=O)(=O)c1ccc(F)cc1)O2	-1	1	·	·	·	-4
COC(=O)C(=Cc1ccc(OCc2ccc([N+](=O)[O-])cc2)c(OC)c1)C(=O)OC	·	·	·	-2	-31	74*
Cc1ccc(NC(=O)Nc2ccccc2C(=O)NCc2ccccc2)cc1	·	·	·	0	48	51*
O=C(c1ccc2ccccc2c1)N1CCc2ccccc21	0	-1	-1	7	47	64*
O=C1N[C@@H](c2ccccc2)COCc2cn(nn2)CC[C@@H](Cc2ccc(C(F)(F)F)cc2)C(=O)N[C@@H](c2ccccc2)COCc2cn(nn2)CC[C@H]1Cc1ccc(C(F)(F)F)cc1	0	·	·	·	·	·
COc1cc(/C=N/NC(=O)c2cc(-c3ccco3)nc3ccccc23)cc(OC)c1O	0	-1	-3	14	2	·
Cc1ccc(/C=C2\SC(=S)N(NS(=O)(=O)c3ccc(C)cc3)C2=O)cc1	0	10	3	49	·	2
CCCC#Cc1ccc2c(c1)[C@@H]1[C@@H](CCN1C(=O)C1CC1)[C@@H](CO)N2	0	·	·	·	·	·
